Shown is part of a subset that was picked to be rich in hits.
BB579 growth dn: chemicals that inhibit yeast BB579 growth in restrictive medium (lifespan-shortening candidates). AID 804. S. cerevisiae BB579 growth, OD615, 48 h. inhibition, % at 10 µM. hit rate 0.51% among 140,000;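 active = inhibition above a set limit, 3 SD over the mean compound inhibition, cut at about 44% in these data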
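Test system: S. cerevisiae DeaD strain BB579 yeast; Medium: restrictive CSMM-D medium; Compound: one dose, 10 µM compound with 0.25% DMSO; Incubation: 4 h cell preincubation, 48 h compound exposure, 30 °C humidified; Signal: OD at 615 nm; Benchmarks: amphotericin B at 10 µg/mL as positive control.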
PostGolgi yeast: growth inhibition of a yeast mutant, post-Golgi transport screen. post-Golgi transport phenotypic cell assay. inhibition, % at 10 µM. hit rate 0.9% among 98,000;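 also: yeast cells grown in 1536-well plates; yeast grown about 18 h at 30C before absorbance read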
Yeast lifespan up: yeast lifespan extension | inhibition of the nicotinamide effect, % at 10 µM | S. cerevisiae growth with nicotinamide, OD615; deaD strain in restrictive glucose medium | hit rate 0.68% among 130,000 | AID 775;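 active = inhibition above a set limit, placed 3 SD over the median of all compounds, cut at about 26% in these data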
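System: DeaD-strain S. cerevisiae / Buffer or medium: CSMM-D, restrictive glucose (dextrose) synthetic minimal medium / Probe or stimulus: nicotinamide, 1.5 mM, co-present with compound / Compound: one concentration, 10 µM, DMSO 0.25% / Incubation: 48 h compound exposure at 30 °C, humidified / Technique: optical density (absorbance) at 615 nm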
PostGolgi ctrl: growth of the yeast control strain, post-Golgi counter-screen; efflux-deficient yeast background strain, growth absorbance A615, 16 h; AID 738; inhibition, % at 10 µM; hit rate 5% among 98,000
A number is an active result; . = inactive; / = no result shown. Rule as the data show it, unless noted: active = inhibition above about 30%; inactive = the rest.

SMILES	BB579 growth dn	PostGolgi yeast	Yeast lifespan up	PostGolgi ctrl
CC1=NN(C(N)=S)C(=O)C1N=Nc1c(C)cc(C)cc1C (centres undefined)	.	.	.	32.1
Cc1cccc(N2CCN(C(=O)Cc3ccc(Br)cc3)CC2)c1C	.	.	.	46
O=C(CCc1ccccc1)Nc1nc2n(n1)C(c1ccccc1)CC(=O)N2 (centres undefined)	.	.	.	.
CSCCC(NC(=O)c1ccc(Cl)cc1)C(=O)OCC(=O)Nc1cc(Cl)ccc1C#N (centres undefined)	.	/	.	/
CCOC(=O)N1CCN(c2c(NCc3ccccn3)c(=O)c2=O)CC1	.	.	.	31
O=C(Cc1ccccc1)Nc1ccc(-c2nnc(-c3ccco3)o2)cc1	.	.	.	.
O=C(Cc1ccc(Cl)cc1)Nc1ccc(-c2nnc(-c3ccco3)o2)cc1	.	31	.	.
Cc1cccc(Cn2c(N(C)Cc3ccccc3)nc3c2c(=O)[nH]c(=O)n3C)c1	.	.	.	46.6
CCCC(=O)C1C(=O)CC(CC(C)SCC)CC1=O (centres undefined)	.	.	97	.
CCOC(=O)c1c(-c2cccs2)csc1NC(=O)c1ccncc1	.	.	.	.
Cc1cccc(C(=O)O/N=C(\N)Cc2ccc([N+](=O)[O-])cc2)c1	.	.	.	.
COc1ccc(/C=C/C(=O)c2ccc(Cl)s2)cc1O	.	.	.	.
S=C(NCc1ccco1)N1CCN(Cc2ccc(Cl)cc2Cl)CC1	.	.	.	31.8
CCCn1c(=O)c(C(=O)Nc2ccccc2C(=O)OCC)c(O)c2ccccc21	.	.	.	.
C=CCC(C#Cc1ccc(C)cc1)N(CC)CC (centres undefined)	.	.	.	.
COc1ccc(S(=O)(=O)N2CCCCC2)cc1NC(=O)CSc1ncnc2ccccc12	.	/	.	/
COc1ccc(C(=O)NC(=S)NNC(=O)c2ccc(NC(=O)C(C)C)cc2)cc1	.	/	33	/
CCOC(=O)C1C(=O)C=C(c2ccc([N+](=O)[O-])cc2)CC1c1ccccc1 (centres undefined)	.	.	.	38
Cc1ccc(C(=O)NCCNc2ccc(Cl)cc2[N+](=O)[O-])o1	.	.	.	31
C=CCN(C(=O)c1cccc(S(=O)(=O)N2CCN(C)CC2)c1)c1nc(-c2ccccc2)cs1	.	35	.	.
O=C(Nc1nc(-c2ccccn2)cs1)C1COc2ccccc2O1 (centres undefined)	93	31	.	39
COc1ccc(-c2cc(C(=O)N3CCN(c4ncccn4)CC3)c3ccccc3n2)c(OC)c1	59	/	.	/
Cc1ccc(NC(=O)c2sccc2SCc2cccc(C(F)(F)F)c2)cc1	.	.	.	.
COc1cc(CN(C2CCCCC2)S(=O)(=O)c2ccc(S(=O)(=O)N(C)C3CCCCC3)cc2)cc(OC)c1OC	.	/	.	/
COc1ccc(CCn2c(-c3ccccc3)nc3c(c(=O)c4ccccc4n3C)c2=O)cc1	.	/	31	/
SMILES	BB579 growth dn	PostGolgi yeast	Yeast lifespan up	PostGolgi ctrl
Cn1nc(C(=O)N2CCCC2)c2ccccc2c1=O	.	.	.	30
O=C(CSc1oc(-c2ccco2)nc1S(=O)(=O)c1ccccc1)NCC1CCCO1 (centres undefined)	.	/	/	/
CCCCn1c(=NC(=O)c2ccco2)c(C(=O)OCC)cc2c(=O)n3ccccc3nc21	.	.	.	.
CCC(=O)Nc1sc2c(c1C(N)=O)CCC2	.	.	.	31
CNC(=S)NC1CC2CCCC(C1)N2Cc1ccco1 (centres undefined)	.	.	68	.
O=C(CSc1ncnc2c1oc1ccccc12)N1CCCc2ccccc21	.	.	.	44.2
CC(C)(C)c1nc2c(Br)cc(Br)cc2c(=O)o1	.	/	.	/
N#CCSc1nc2ccccc2c(=O)n1CCC(=O)NC1CCCCC1	.	.	.	34.7
CC(C)NC(=O)C1(c2ccccc2)CC1(Cl)Cl (centres undefined)	.	/	.	/
Cc1sc2ncnc(N/N=C/c3ccccc3O)c2c1C	68	/	.	/
CC(C)C(NC(=O)CN1C(=O)c2ccccc2S1(=O)=O)C(C)C	.	.	.	31
COc1cc(C=O)c(Br)cc1OCc1ccc(C)cc1	.	.	.	48
Cc1ccc(NC(C)c2cc(Cl)ccc2O)cc1 (centres undefined)	.	.	.	.
N/C(Cc1ccc(Cl)cc1)=N\OC(=O)C1CCCCC1	100	/	.	/
CCc1nc2c(c(=O)c3ccccc3n2C)c(=O)n1C1CCCCCC1	.	/	28	/
COc1ccc(NC(=O)CC(NCCc2ccccc2)C(=O)O)c(OC)c1 (centres undefined)	.	.	.	.
CCC(C)OC(=O)C1C(c2ccccc2)C(C(=O)O)C1c1ccccc1 (centres undefined)	.	.	37.4	.
CC1(C)CCCC(C)(C)N1CC(O)COCCOc1ccc(Br)cc1 (centres undefined)	.	/	.	/
Cc1ccnc(SCc2cc(=O)c(OC(=O)c3ccco3)co2)n1	.	/	42	/
COc1cccc(/C(C#N)=C/c2c(-c3ccc(Cl)cc3)nc3c(C)cccn23)c1	.	.	.	49.3
O=C(c1ccc(Cl)c(Cl)c1)c1cc(-c2ccccn2)c(N2CCOCC2)s1	.	.	.	56
COc1ccccc1-c1c(C(F)(F)F)oc2cc(OC(=O)c3cccc([N+](=O)[O-])c3C)ccc2c1=O	.	.	.	.
O=C(C1CC1)N1CCc2cc(S(=O)(=O)NCCC3=CCCCC3)ccc21	.	.	.	36
CCOC(=O)c1cnc(-n2nc(C)cc2C)nc1NCc1ccccc1	.	.	.	46
Cc1ccc(C)c(C(=O)N(Cc2nc(-c3ccc(Cl)cc3)no2)C(C)C)c1	.	.	.	31.9
SMILES	BB579 growth dn	PostGolgi yeast	Yeast lifespan up	PostGolgi ctrl
Cc1cc(C)nc(-n2nc(C)c(C3(O)C(=O)Nc4ccccc43)c2N)n1 (centres undefined)	.	.	.	.
CCc1ccc(/C=C2/C(=O)N(c3ccccc3)C(=S)N2CC(=O)OC)s1	.	/	.	/
c1ccc(-c2nc(N3CCCCCC3)nc(-n3ccnc3)n2)cc1	.	62	.	72
O=C(N1CCN(c2ccccn2)CC1)C(Cl)(Cl)Cl	.	/	.	/
CCC(OC(=O)C(NC(=O)c1ccccc1)c1ccccc1)C(=O)Nc1cc(C)on1 (centres undefined)	.	42	.	.
Cc1ccccc1-c1nnc(SCc2ccc(F)cc2)o1	.	.	.	35
CC1(CCc2ccccc2)NC(=S)N(c2ccc(Cl)cc2)N1 (centres undefined)	97	/	.	/
O=C(COc1c(Br)cc(Br)c2cccnc12)N1CCc2ccccc2C1	99	.	.	67
CCN(C(=O)CN1CCN(c2ccc(O)cc2)CC1)c1c(N)n(Cc2ccccc2)c(=O)[nH]c1=O	.	.	.	.
CC(C)(C)C1CCC(OCC(O)CN2CCN(c3ccccc3)CC2)CC1 (centres undefined)	.	104	.	96

Screening data from PubChem BioAssay.
